Activity calls are given as the source filed them. No cut-off for these calls is given here.
What was measured:
[1] = target: Nitric oxide synthase 1 (Homo sapiens) (UniProt P29475); assay: Inhibition of nNOS
[2] = target: Nitric oxide synthase 1 (Mus musculus) (UniProt Q9Z0J4); assay: Inhibition of cytosolic nNOS in stantia nigra isolated from MPTP-induced parkinson's disease C57/Bl6 mouse model assessed as L-[3H]citrulline per mg of protein at 20 mg/kg, b.w 1 hr before MPTP challenge after 32 hrs by liquid scintillation spectroscopy; type: organism-based; parameters: dose 20 mg/kg
In short: (§1)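 C57/Bl6 mice (22–28 g) given MPTP 15 mg/kg s.c. at 0, 2, 4, 6, 24, 26 and 28 h; single compound dose 20 mg/kg b.w. 1 h before first MPTP; controls got ethanol/saline vehicle. Killed 32 h after treatments; substantia nigra cytosol and mitochondria assayed by L-[3H]-citrulline formation, as pmol/mg protein/min. Seven experiments in triplicate, four SN each.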

[3] = target: T1, Nitric oxide synthase, inducible (Mus musculus) (UniProt P29477); assay: Inhibition of cytosolic iNOS in stantia nigra isolated from MPTP-induced parkinson's disease C57/Bl6 mouse model assessed as L-[3H]citrulline per mg of protein at 20 mg/kg, b.w 1 hr before MPTP challenge after 32 hrs by liquid scintillation spectroscopy; type: organism-based; parameters: dose 20 mg/kg; in short: as §1
T1 sequence (whole entry): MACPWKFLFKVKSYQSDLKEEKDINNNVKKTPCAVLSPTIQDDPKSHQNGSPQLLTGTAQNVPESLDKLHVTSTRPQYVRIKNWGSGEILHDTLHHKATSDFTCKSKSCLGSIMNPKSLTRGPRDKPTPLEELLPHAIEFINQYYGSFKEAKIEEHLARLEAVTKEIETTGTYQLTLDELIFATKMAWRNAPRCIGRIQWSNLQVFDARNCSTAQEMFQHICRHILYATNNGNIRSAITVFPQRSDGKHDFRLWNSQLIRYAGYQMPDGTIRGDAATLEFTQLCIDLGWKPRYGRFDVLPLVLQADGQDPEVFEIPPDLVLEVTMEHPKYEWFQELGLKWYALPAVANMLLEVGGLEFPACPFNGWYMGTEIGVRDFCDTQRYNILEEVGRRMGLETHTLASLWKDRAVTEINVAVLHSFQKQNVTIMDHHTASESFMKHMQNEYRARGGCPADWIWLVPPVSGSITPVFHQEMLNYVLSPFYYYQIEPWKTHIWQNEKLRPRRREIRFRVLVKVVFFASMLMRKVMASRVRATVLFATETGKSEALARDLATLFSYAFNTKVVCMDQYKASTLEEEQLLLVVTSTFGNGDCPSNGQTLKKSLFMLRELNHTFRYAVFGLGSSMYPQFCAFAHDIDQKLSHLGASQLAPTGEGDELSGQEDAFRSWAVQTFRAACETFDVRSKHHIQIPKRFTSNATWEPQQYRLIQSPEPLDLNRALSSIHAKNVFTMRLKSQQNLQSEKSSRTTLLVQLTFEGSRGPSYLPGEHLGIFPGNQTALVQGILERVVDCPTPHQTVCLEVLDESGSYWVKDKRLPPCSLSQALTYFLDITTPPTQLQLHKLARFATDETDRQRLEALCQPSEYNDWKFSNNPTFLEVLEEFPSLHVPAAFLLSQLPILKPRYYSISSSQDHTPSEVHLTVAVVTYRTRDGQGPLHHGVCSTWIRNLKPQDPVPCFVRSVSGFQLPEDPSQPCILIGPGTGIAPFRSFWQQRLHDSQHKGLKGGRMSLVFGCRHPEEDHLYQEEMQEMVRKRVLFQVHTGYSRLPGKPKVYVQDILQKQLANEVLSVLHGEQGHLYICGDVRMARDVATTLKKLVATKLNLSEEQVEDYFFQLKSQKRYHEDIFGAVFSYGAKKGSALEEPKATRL

[4] = target: Nitric oxide synthase 1 (Mus musculus) (UniProt Q9Z0J4); assay: Inhibition of constitutive mitochondrial NOS in stantia nigra isolated from MPTP-induced parkinson's disease C57/Bl6 mouse model assessed as L-[3H]citrulline per mg of protein at 20 mg/kg, b.w 1 hr before MPTP challenge after 32 hrs by liquid scintillation spectroscopy; type: organism-based; parameters: dose 20 mg/kg; in short: as §1
[5] = target: T1, Nitric oxide synthase, inducible (Mus musculus); assay: Inhibition of inducible mitochondrial NOS in stantia nigra isolated from MPTP-induced parkinson's disease C57/Bl6 mouse model assessed as L-[3H]citrulline per mg of protein at 20 mg/kg, b.w 1 hr before MPTP challenge after 32 hrs by liquid scintillation spectroscopy; type: organism-based; parameters: dose 20 mg/kg; in short: as §1
[6] = target: Nitric oxide synthase 1 (Rattus norvegicus) (UniProt P29476); assay: Inhibition of nNOS in Wistar rat striata tissue homogenate assessed as conversion of L-[3H]arginine to L-[3H]citrulline at 1 mM by liquid scintillation spectroscopy; type: tissue-based; settings: Striatum
In short: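 Male Wistar rats killed by cervical dislocation; fresh striata homogenized in Tris-HCl pH 7.6 with protease inhibitors, spun 1000g 5 min. Supernatant incubated 30 min at 37 °C with 10 µM L-arginine plus 50 nM L-[3H]-arginine, CaCl2, BH4, FAD, NADPH 0.75 mM final; compound 1 mM final in DMSO. Dowex-50W separation; citrulline by scintillation; NADPH-omitted blank subtracted. Three experiments in triplicate, four striata each.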

[7] = target: Nitric oxide synthase, inducible (Rattus norvegicus) (UniProt Q06518); assay: Inhibition of iNOS in LPS-treated Wistar rat lung tissue homogenate assessed as conversion of L-[3H]arginine to L-[3H]citrulline at 1 mM by liquid scintillation spectroscopy
In short: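 iNOS induced in Wistar rats by LPS 20 mg/Kg i.v.; lungs taken 8 h later, homogenized in ice-cold Tris-HCl pH 7.6 with protease inhibitors, then incubated with 10 mM EDTA to remove nNOS activity. Conversion of L-[3H]-arginine to L-[3H]-citrulline at 37 °C for 30 min with NADPH, compound 1 mM final; Dowex separation, scintillation counting.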

[8] = Binding affinity to CaCAM

Sequence of Nitric oxide synthase 1 (Rattus norvegicus) (P29476 whole entry): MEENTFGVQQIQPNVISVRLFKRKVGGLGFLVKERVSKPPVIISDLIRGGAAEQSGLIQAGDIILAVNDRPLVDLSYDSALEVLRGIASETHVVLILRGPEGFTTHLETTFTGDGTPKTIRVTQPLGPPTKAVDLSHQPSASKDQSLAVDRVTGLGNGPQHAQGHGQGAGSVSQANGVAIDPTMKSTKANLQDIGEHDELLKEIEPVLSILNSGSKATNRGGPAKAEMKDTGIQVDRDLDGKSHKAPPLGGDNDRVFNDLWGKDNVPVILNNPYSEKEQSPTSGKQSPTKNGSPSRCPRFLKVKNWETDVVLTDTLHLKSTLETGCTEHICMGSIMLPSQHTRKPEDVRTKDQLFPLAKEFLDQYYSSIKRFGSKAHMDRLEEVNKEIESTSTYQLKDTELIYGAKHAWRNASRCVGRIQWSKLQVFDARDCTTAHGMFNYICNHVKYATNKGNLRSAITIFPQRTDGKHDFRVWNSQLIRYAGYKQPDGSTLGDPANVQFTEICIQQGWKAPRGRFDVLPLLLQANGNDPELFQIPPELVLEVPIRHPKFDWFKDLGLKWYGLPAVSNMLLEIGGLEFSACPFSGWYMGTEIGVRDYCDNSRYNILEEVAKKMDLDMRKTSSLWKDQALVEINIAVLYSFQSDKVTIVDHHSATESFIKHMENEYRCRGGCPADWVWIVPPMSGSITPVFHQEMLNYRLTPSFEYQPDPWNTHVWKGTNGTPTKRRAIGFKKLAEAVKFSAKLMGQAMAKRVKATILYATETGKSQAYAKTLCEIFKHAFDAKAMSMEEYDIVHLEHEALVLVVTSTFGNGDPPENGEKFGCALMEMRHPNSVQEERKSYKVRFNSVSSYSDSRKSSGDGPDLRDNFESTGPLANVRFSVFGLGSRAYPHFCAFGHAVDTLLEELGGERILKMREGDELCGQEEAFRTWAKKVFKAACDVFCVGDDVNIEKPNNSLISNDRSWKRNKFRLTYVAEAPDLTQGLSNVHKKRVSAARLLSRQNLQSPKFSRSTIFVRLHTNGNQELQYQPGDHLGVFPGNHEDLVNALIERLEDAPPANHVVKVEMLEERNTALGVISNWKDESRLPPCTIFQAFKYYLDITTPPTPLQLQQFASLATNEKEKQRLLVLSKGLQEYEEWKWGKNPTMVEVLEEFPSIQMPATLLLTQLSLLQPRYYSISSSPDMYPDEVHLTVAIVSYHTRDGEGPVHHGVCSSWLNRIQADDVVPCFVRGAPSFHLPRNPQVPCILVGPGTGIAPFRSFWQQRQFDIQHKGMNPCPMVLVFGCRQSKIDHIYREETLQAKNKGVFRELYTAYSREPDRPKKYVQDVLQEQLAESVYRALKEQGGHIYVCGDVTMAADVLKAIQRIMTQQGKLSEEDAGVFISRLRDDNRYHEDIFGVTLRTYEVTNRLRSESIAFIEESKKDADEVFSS
Sequence of Nitric oxide synthase 1 (Homo sapiens) (P29475 whole entry): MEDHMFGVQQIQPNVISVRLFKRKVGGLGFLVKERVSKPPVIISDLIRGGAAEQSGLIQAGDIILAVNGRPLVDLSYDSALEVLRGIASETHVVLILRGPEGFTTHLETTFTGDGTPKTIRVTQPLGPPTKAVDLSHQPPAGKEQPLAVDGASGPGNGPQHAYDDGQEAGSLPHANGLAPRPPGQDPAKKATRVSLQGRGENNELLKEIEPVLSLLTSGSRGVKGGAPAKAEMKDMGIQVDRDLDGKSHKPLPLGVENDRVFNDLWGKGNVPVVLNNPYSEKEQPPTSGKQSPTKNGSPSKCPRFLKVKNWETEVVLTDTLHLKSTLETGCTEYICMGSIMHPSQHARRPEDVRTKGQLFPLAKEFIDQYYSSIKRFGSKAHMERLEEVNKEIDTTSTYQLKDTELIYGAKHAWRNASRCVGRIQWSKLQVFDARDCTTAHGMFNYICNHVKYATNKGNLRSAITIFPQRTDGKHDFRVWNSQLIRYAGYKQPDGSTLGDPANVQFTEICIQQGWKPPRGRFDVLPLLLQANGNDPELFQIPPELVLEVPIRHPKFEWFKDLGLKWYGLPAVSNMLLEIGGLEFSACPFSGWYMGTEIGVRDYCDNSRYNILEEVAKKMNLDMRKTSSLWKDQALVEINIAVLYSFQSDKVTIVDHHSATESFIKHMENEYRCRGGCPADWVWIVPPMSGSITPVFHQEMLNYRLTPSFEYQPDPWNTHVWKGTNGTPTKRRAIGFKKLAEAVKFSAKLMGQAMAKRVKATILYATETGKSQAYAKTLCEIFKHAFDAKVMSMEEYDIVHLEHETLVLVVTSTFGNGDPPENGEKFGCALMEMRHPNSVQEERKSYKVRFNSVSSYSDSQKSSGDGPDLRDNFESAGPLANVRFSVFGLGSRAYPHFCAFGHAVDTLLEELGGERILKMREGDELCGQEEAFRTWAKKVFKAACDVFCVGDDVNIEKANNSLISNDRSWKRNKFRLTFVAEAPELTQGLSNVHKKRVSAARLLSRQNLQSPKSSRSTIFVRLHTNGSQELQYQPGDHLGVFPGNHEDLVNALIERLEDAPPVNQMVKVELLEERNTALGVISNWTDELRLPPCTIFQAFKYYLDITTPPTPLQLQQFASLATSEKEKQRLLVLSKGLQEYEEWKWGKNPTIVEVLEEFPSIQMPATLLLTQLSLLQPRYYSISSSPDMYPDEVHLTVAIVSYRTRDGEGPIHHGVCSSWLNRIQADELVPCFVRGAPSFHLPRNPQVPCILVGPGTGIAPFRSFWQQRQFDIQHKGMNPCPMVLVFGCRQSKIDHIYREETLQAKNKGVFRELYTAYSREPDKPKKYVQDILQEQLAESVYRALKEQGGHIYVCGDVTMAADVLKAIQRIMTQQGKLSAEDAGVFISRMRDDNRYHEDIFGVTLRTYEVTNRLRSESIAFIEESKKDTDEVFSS
Sequence of Nitric oxide synthase, inducible (Rattus norvegicus) (Q06518 whole entry): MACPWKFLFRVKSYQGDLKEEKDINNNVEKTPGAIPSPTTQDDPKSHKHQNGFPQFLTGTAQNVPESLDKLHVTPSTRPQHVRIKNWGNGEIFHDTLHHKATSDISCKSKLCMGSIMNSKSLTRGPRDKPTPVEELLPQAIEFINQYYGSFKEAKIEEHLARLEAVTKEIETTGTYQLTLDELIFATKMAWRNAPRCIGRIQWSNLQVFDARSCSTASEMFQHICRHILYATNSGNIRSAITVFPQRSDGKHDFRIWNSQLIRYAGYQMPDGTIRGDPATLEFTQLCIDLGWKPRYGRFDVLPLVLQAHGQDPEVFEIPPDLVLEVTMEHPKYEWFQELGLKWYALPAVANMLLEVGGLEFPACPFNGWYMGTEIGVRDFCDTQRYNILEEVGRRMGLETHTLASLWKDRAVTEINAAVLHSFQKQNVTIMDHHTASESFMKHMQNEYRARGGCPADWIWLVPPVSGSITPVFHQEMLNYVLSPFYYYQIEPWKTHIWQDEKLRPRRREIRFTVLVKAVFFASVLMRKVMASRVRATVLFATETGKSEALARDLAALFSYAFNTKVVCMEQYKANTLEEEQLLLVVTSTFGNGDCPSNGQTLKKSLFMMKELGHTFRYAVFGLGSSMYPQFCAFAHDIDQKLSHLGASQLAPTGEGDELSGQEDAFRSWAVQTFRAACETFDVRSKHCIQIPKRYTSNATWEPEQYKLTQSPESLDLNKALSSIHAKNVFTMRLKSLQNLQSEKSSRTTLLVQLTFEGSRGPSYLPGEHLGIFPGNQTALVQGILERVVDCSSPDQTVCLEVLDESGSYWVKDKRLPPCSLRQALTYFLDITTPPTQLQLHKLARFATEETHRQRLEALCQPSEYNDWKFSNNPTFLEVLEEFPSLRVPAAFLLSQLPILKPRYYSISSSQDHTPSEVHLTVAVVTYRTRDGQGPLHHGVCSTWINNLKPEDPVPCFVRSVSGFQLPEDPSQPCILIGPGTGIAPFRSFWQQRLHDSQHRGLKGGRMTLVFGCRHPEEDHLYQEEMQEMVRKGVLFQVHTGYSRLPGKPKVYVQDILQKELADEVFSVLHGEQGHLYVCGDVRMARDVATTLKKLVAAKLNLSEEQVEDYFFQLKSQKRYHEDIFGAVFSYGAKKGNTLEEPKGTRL

## COc1ccc2[nH]cc(CCNC(C)=O)c2c1
[1]
  inhibition: Dose-dependent effect
[2]
  Activity: 19.9 pmol/min
[3]
  Activity: 19 pmol/min
[4]
  Activity: 13.8 pmol/min
[5]
  Activity: 23.6 pmol/min

## Nc1ccccc1-c1ccc(C(=O)NCc2ccccc2)[nH]1
[6]
  inhibition: 7.52%
[7]
  inhibition: 28.1%
[8]
  Activity: inactive

## COc1ccc(N)c(-c2ccc(C(=O)NCc3ccccc3)[nH]2)c1
[6]
  inhibition: 8.89%
[7]
  inhibition: 22.4%
[8]
  Activity: inactive

## Cn1c(C(N)=O)ccc1-c1ccccc1N
[6]
  inhibition: 9.56%
[7]
  inhibition: 16%
[8]
  Activity: inactive

## Nc1ccccc1-c1ccc(C(=O)NC2CC2)[nH]1
[6]
  inhibition: 2.92%
[7]
  inhibition: -1.1%
[8]
  Activity: inactive

## CCNC(=O)c1ccc(-c2cc(Cl)ccc2N)[nH]1
[6]
  inhibition: 33.4%
[7]
  inhibition: 2.8%
[8]
  Activity: inactive

## COc1ccc(N)c(-c2ccc(C(=O)NC3CC3)[nH]2)c1
[6]
  inhibition: 32.5%
[7]
  inhibition: 21.4%
[8]
  Activity: inactive

## CCCCNC(=O)c1ccc(-c2ccccc2N)[nH]1
[6]
  inhibition: -0.01%
[7]
  inhibition: 7.53%
[8]
  Activity: inactive

## CCCNC(=O)c1ccc(-c2cc(OC)ccc2N)[nH]1
[6]
  inhibition: 43.5%
[7]
  inhibition: 6.78%
[8]
  Activity: inactive

## COc1ccc(N)c(-c2ccc(C(N)=O)[nH]2)c1
[7]
  inhibition: 8.95%
[8]
  Activity: inactive

## CNC(=O)c1ccc(-c2cc(Cl)ccc2N)[nH]1
[6]
  inhibition: 17.1%
[7]
  inhibition: 1.27%
[8]
  Activity: inactive

## NC(=O)c1ccc(-c2cc(Cl)ccc2N)[nH]1
[6]
  inhibition: 34.5%
[7]
  inhibition: 5.34%
[8]
  Activity: inactive

## COc1ccc(N)c(C(=O)CC(NC(C)=O)C(=O)O)c1 (stereo unspecified)
[1]
  inhibition: Dose-dependent effect

## Nc1ccccc1-c1ccc(C(=O)NC2CCC2)[nH]1
[6]
  inhibition: 8.44%
[7]
  inhibition: 20.1%
[8]
  Activity: inactive

## CN1CC=C(c2ccccc2)CC1
[2]
  Activity: 83.7 pmol/min
[3]
  Activity: 29.4 pmol/min
[4]
  Activity: 25.9 pmol/min
[5]
  Activity: 43.8 pmol/min

## COc1ccc(N)c(C(=O)CCNC(C)=O)c1
[1]
  inhibition: Dose-dependent effect

## Nc1ccccc1-c1ccc(C(=O)NC2CCCCC2)[nH]1
[6]
  inhibition: 13.4%
[7]
  inhibition: 17.2%
[8]
  Activity: inactive

## CNC(=O)c1ccc(-c2ccccc2N)[nH]1
[7]
  inhibition: 32.7%
[2]
  Activity: 65.5 pmol/min
[3]
  Activity: 5.78 pmol/min
[4]
  Activity: 9.95 pmol/min
[5]
  Activity: 7.46 pmol/min
[8]
  Activity: inactive

## COc1ccc(N)c(-c2ccc(C(=O)NC3CCCC3)[nH]2)c1
[6]
  inhibition: 15.3%
[7]
  inhibition: 26.2%
[8]
  Activity: inactive

## CCNC(=O)c1ccc(-c2ccccc2N)[nH]1
[6]
  inhibition: 4.15%
[7]
  inhibition: 20.5%
[8]
  Activity: inactive

## Nc1ccc(Cl)cc1-c1ccc(C(=O)NC2CC2)[nH]1
[6]
  inhibition: 48.1%
[7]
  inhibition: 7.2%
[8]
  Activity: inactive

## Nc1ccccc1-c1ccc(C(=O)NC2CCCC2)[nH]1
[6]
  inhibition: 5.36%
[7]
  inhibition: 52.8%
[2]
  Activity: 74.3 pmol/min
[3]
  Activity: 6.53 pmol/min
[4]
  Activity: 14.1 pmol/min
[5]
  Activity: 9.45 pmol/min
[8]
  Activity: inactive

## CCCCNC(=O)c1ccc(-c2cc(Cl)ccc2N)[nH]1
[6]
  inhibition: 36.5%
[7]
  inhibition: 3.33%
[8]
  Activity: inactive

## NC(=O)c1ccc(-c2ccccc2N)[nH]1
[6]
  inhibition: 15%
[7]
  inhibition: 3.07%
[8]
  Activity: inactive

## CCCNC(=O)c1ccc(-c2ccccc2N)[nH]1
[7]
  inhibition: 13.2%
[8]
  Activity: inactive

## CNC(=O)c1ccc(-c2cc(OC)ccc2N)[nH]1
[7]
  inhibition: 26.2%
[8]
  Activity: inactive
